# Test results as given in ChEMBL document CHEMBL1156039, “Nonpeptide urotensin-II receptor antagonists: a new ligand class based on piperazino-phthalimide and piperazino-isoindolinone subunits” (J Med Chem, 2009).
# Calls of active or inactive are those of the source. The rule behind the calls is not given here. Where a SMILES comes first, the peptide text is derived from it. Bridges are numbered along the chain shown (N, C = ends). [ ]: non-standard residue; d: D form. 2Nal = N[C@@H](Cc1ccc2ccccc2c1)C(=O)O
# Assays:
# Urotensin-2 receptor [1] = target: T1, Urotensin-2 receptor (Rattus norvegicus, UniProt P49684); test: Antagonist activity at rat urotensin 2 receptor expressed in CHOK1 cells assessed as inhibition of urotensin 2-induced intracellular calcium mobilization after 10 min by FLIPR assay
# T1 sequence (P49684 whole entry): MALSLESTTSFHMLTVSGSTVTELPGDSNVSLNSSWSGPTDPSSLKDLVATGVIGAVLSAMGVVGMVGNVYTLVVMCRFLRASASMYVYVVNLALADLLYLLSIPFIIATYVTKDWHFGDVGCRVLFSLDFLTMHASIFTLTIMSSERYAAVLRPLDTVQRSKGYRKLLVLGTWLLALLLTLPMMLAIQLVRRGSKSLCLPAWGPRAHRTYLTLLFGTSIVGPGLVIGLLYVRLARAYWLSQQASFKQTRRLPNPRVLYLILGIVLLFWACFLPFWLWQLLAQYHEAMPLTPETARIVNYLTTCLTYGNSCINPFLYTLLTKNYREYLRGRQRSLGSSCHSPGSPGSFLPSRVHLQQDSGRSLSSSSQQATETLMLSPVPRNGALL
# Urotensin-2 receptor [2] = target: T2, Urotensin-2 receptor (Homo sapiens, UniProt Q9UKP6); test: Displacement of [125I]urotensin 2 from urotensin 2 receptor in human RMS13 cells by scintillation proximity assay; assay type: cell-based
# T2 sequence (Q9UKP6 whole entry): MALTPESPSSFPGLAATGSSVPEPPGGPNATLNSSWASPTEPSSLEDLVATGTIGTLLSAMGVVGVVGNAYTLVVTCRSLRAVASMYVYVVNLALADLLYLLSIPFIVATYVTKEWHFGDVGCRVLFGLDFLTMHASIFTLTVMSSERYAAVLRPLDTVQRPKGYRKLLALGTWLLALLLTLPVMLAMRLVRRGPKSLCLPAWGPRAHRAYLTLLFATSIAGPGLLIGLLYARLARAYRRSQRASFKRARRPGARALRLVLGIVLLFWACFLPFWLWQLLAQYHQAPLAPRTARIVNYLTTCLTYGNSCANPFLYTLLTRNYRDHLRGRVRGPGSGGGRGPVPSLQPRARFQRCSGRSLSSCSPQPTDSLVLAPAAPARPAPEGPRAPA
# [3] = Half life in human liver microsomes; assay type: ADME, Microsome
# Rattus norvegicus [4] = test: Inhibition of ear flushing in Sprague-Dawley rat ear-flush model assessed as complete attenuation of urotensin 2-induced increase in ear pinna temperature at 10 mg/kg, iv administered 15 mins prior to urotensin 2 challenge; assay type: functional, organism-based; design: dose 10 mg/kg
# Urotensin-2 receptor [5] = target: T1, Urotensin-2 receptor; test: Antagonist activity at rat urotensin 2 receptor expressed in CHOK1 cells assessed as inhibition of urotensin 2-induced intracellular calcium mobilization after 1 hr by FLIPR assay; assay type: functional, cell-based, CHO-K1
# Outline: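 Stable CHO-K1 line expressing rat UT, selected with G418 and seeded 24 h ahead. Cells loaded with calcium dye for 1 h at 37 °C in HBSS/20 mM HEPES/0.1% BSA/2.5 mM probenecid, pH 7.4. Compound preincubated 10 min, then agonist added: goby U-II 0.1 nM or peptide agonist 0.3 or 1 nM. FLIPR calcium read at 23 °C; N = 2-6.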
# Aorta = test: Vasorelaxant activity in Wistar rat thoracic aortic ring assessed as inhibition of contraction at 100 nM
# Urotensin-2 receptor [6] = target: T2, Urotensin-2 receptor; test: Antagonist activity at urotensin 2 receptor in human RMS13 cells assessed as inhibition of urotensin 2-induced intracellular calcium mobilization after 1 hr by FLIPR assay; assay type: functional, cell-based
# Outline: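 Human rhabdomyosarcoma (RMS13) cells expressing endogenous UT. Inhibition of U-II-driven calcium mobilization measured by FLIPR; N = 2-6.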
# Urotensin-2 receptor [7] = target: T1, Urotensin-2 receptor; test: Displacement of [125I]urotensin 2 from rat urotensin 2 receptor expressed in CHOK1 cells by scintillation proximity assay; assay type: cell-based, CHO-K1
# Outline: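 Membranes from CHO cells stably expressing rat UT were precoupled to WGA-coated SPA beads (15 μg membrane/mg beads, 30 min, room temperature) in 50 mM Tris-HCl, 5 mM MgCl2, 0.1% BSA, pH 7.4. Final conditions: 1.0 mg beads per well, 0.17 nM [125I]-[Tyr]-rat U-II, and varied compound concentrations, shaken 3 h at 22 °C. Nonspecific binding was defined with 1 μM rat U-II.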
# [8] = Inhibition of sodium channel site 2 at 10 uM
# Outline: (§1)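 Part of a contract panel of 50 receptors and ion channels. Each target was run as a binding assay with a reference ligand, with the test compound at 10 μM.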
# [9] = target: Muscarinic acetylcholine receptor M3 (Homo sapiens) (UniProt P20309); test: Inhibition of human muscarinic M3 receptor at 10 uM
# Sequence of Muscarinic acetylcholine receptor M3 (Homo sapiens) (P20309 whole entry, looked up): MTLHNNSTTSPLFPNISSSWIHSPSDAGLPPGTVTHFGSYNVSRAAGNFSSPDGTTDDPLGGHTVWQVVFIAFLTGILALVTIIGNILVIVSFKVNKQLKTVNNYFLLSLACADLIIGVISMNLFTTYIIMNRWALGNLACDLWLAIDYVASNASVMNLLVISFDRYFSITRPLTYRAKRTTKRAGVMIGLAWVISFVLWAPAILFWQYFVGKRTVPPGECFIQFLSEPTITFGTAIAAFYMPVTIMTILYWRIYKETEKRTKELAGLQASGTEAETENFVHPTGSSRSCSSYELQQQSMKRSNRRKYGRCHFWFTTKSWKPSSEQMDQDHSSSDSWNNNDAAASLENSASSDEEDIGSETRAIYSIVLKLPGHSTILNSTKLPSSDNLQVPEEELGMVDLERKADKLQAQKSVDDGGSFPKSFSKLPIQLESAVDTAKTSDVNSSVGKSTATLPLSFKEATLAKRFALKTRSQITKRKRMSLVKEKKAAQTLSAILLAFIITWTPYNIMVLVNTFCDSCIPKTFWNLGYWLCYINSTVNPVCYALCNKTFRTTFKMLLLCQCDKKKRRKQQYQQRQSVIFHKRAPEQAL
# [10] = Inhibition of alpha1 adrenergic receptor at 10 uM
# Outline: as §1
# [11] = target: T3, 5-hydroxytryptamine receptor 1A (Homo sapiens) (UniProt P08908); test: Inhibition of human 5HT1A receptor at 10 uM
# T3 sequence (whole entry): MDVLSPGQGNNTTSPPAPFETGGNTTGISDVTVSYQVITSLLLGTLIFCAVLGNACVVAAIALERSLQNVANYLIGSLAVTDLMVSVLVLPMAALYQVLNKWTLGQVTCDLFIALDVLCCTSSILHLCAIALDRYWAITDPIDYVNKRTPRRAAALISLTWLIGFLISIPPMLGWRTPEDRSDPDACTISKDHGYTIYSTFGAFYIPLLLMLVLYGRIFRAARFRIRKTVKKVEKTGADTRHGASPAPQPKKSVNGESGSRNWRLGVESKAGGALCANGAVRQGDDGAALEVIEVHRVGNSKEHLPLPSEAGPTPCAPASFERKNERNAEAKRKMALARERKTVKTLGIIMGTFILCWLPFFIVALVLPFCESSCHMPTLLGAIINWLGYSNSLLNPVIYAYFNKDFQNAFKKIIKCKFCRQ
# [12] = target: T4, Muscarinic acetylcholine receptor M1 (Homo sapiens) (UniProt P11229); test: Inhibition of human muscarinic M1 receptor at 10 uM
# T4 sequence (whole entry): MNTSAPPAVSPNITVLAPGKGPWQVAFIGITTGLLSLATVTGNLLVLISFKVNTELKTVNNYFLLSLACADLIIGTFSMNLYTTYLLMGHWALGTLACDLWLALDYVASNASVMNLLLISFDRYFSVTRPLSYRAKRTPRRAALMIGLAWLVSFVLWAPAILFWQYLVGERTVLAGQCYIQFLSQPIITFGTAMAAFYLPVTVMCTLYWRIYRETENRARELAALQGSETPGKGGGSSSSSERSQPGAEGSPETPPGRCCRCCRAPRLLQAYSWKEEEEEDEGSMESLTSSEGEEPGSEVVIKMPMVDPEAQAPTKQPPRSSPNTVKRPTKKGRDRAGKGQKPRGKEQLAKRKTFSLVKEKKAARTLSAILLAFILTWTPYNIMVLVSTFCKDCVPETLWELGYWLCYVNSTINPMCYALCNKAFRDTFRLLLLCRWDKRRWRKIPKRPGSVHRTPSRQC
# Rattus norvegicus [13] = test: Inhibition of ear flushing in Sprague-Dawley rat ear-flush model assessed as attenuation of urotensin 2-induced increase in ear pinna temperature at 3 mg/kg, iv administered 15 mins prior to urotensin 2 challenge; assay type: functional, organism-based; design: dose 3 mg/kg
# [14] = target: 5-hydroxytryptamine receptor 1B (Homo sapiens) (UniProt P28222); test: Inhibition of 5HT1B receptor at 10 uM
# Sequence of 5-hydroxytryptamine receptor 1B (Homo sapiens) (P28222 whole entry): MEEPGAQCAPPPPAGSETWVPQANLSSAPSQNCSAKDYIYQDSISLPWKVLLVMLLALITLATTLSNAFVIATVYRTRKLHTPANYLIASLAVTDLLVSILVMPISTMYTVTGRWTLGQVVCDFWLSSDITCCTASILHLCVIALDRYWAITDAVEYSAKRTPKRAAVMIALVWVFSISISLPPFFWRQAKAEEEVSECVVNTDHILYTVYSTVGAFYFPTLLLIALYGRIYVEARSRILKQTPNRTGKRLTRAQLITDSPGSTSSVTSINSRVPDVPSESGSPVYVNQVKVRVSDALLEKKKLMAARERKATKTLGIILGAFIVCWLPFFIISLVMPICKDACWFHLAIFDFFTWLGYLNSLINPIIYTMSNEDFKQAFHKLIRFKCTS
# [15] = Oral bioavailability in rat; assay type: ADME, organism-based; conditions: in vivo
# [16] = Half life in rat; assay type: ADME, organism-based; conditions: in vivo
# [17] = in the assay text read “after 10 min” for “after 1 hr”
Structure (SMILES),IC50 (Urotensin-2 receptor [1]) [nM],Ki (Urotensin-2 receptor [2]) [nM],IC50 (Urotensin-2 receptor [6]) [nM],other results
COc1cc(Br)c(S(=O)(=O)Nc2ccc(C(F)(F)F)c(O[C@@H]3CCN(C)C3)c2)cc1OC,–,–,–,Activity (Rattus norvegicus [4]): Active; IC50 (Urotensin-2 receptor [5]; [17]): 34 nM; inhibition at 0.1 µM (Aorta): 97%
CCN1CCN(c2cccc3c2CN([C@H](CCCNS(=O)(=O)c2cn(C)c(C)n2)c2ccc(OC)c(OC)c2)C3=O)CC1,–,25,51,IC50 (Urotensin-2 receptor [5]): 23 nM
COc1ccc([C@@H](CCCN(C)S(=O)(=O)c2cccs2)N2Cc3c(cccc3N3CCN(C4CC4)CC3)C2=O)cc1OC,–,–,1200,–
COc1ccc([C@@H](CCCN(C)S(=O)(=O)c2cccs2)N2Cc3c(cccc3N3CCN(C)CC3)C2=O)cc1OC,–,< 6,–,–
COc1ccc(C(CCCNS(=O)(=O)c2cccs2)N2C(=O)c3cccc(N4CCN([C@H](C)c5ccccc5)CC4)c3C2=O)cc1OC (stereo not given in full),–,–,250,–
CCN1CCN(c2cccc3c2CN([C@H](CCCNc2cncc(Cl)n2)c2ccc(OC)c(OC)c2)C3=O)CC1,1,62,500,–
CC(=O)N[C@H]1CSSC[C@@H](C(N)=O)NC(=O)[C@H](Cc2ccc3ccccc3c2)NC(=O)[C@H](CCCCN)NC(=O)[C@H](Cc2c[nH]c3ccccc23)NC(=O)[C@H](Cc2ccccc2)NC1=O (Ac-CFWK[2Nal]C-NH2; disulfide 1-6),–,–,–,Ki (Urotensin-2 receptor [7]): 0.12 nM; EC50 (Urotensin-2 receptor [5]): 0.54 nM
CCN1CCN(c2cccc3c2[C@H]2CCC[C@H](c4ccc(OC)c(OC)c4)N2C3=O)CC1,14,–,–,–
CCN1CCN(c2cccc3c2CN([C@H](CCCNc2cncc(OC)n2)c2ccc(OC)c(OC)c2)C3=O)CC1,–,8,62,IC50 (Urotensin-2 receptor [5]; [17]): 4 nM
COc1ccc([C@@H](CCCN(C)S(=O)(=O)c2cccs2)N2Cc3c(cccc3N3CCN(C(C)C)CC3)C2=O)cc1OC,–,–,500,–
CCN1CCN(c2cccc3c2CN([C@H](CCCNS(=O)(=O)c2cccs2)c2ccc(OC)c(OC)c2)C3=O)CC1,–,–,–,inhibition [8]: 59%; inhibition [9]: 55%; inhibition [10]: 68%; inhibition [11]: 93%; Activity (Rattus norvegicus [4]): Active; inhibition [12]: 65%; Activity (Rattus norvegicus [13]): Active; inhibition at 0.1 µM (Aorta): 74%; inhibition [14]: 66%
Cc1cc(NC(=O)NCCN2CCC(O)(Cc3ccccc3)CC2)c2ccccc2n1 [PALOSURAN],–,41,320,IC50 (Urotensin-2 receptor [5]; [17]): > 75000 nM
CCN1CCN(c2cccc3c2CN([C@H](CCCN(C)S(=O)(=O)c2cccs2)c2ccc(OC)c(OC)c2)C3=O)CC1,–,< 5,–,–

# Further lines, with some results ahead:
IC50 (Urotensin-2 receptor [1]) [nM],Ki (Urotensin-2 receptor [2]) [nM],IC50 (Urotensin-2 receptor [6]) [nM],Structure (SMILES),other results
110,1400,–,COc1ccc([C@@H](CCCNS(C)(=O)=O)N2C(=O)c3cccc(N4CCN([C@H](C)c5ccccc5)CC4)c3C2=O)cc1OC,–
–,160,–,COc1ccc(CN2C(=O)c3cccc(N4CCN(Cc5ccccc5)CC4)c3C2=O)cc1OC,half-life [3]: < 3 min
110,540,–,COc1ccc(C(CCNC(=O)OC(C)(C)C)N2C(=O)c3cccc(N4CCN([C@@H](C)c5ccccc5)CC4)c3C2=O)cc1OC (stereo not given in full),–
–,290,–,COc1ccc(C(CNS(=O)(=O)c2cccs2)N2C(=O)c3cccc(N4CCN([C@@H](C)c5ccccc5)CC4)c3C2=O)cc1OC (stereo not given in full),IC50 (Urotensin-2 receptor [5]; [17]): 75 nM
–,> 10000,–,COc1ccc([C@@H](CCCCNC(=O)OC(C)(C)C)N2C(=O)c3cccc(N4CCN([C@H](C)c5ccccc5)CC4)c3C2=O)cc1OC,IC50 (Urotensin-2 receptor [5]; [17]): 65000 nM
1700,–,–,COc1ccc([C@@H](CCCNS(=O)(=O)c2ccc(Cl)s2)N2C(=O)c3cccc(N4CCN([C@H](C)c5ccccc5)CC4)c3C2=O)cc1OC,–
120,270,–,COc1ccc(C(CCNS(=O)(=O)c2cccs2)N2C(=O)c3cccc(N4CCN([C@H](C)c5ccccc5)CC4)c3C2=O)cc1OC (stereo not given in full),–
1000,310,–,COc1ccc(CN2C(=O)c3cccc(N4CCN(Cc5c(F)cccc5F)CC4)c3C2=O)cc1OC,half-life [3]: < 3 min
120,430,–,COc1ccc(C(CNC(=O)OC(C)(C)C)N2C(=O)c3cccc(N4CCN([C@@H](C)c5ccccc5)CC4)c3C2=O)cc1OC (stereo not given in full),–
–,–,1900,COc1ccc(CN2C(=O)c3cccc(N4CCN([C@H](C)c5ccccc5)CC4)c3C2=O)cc1OC,bioavailability [15]: 33%; half-life [3]: 29 min; half-life [16]: 240 min
–,–,140,CCN1CCN(c2cccc3c2CN([C@H](CCCNC(=O)c2cccs2)c2ccc(OC)c(OC)c2)C3=O)CC1,–
–,700,–,COc1ccc(C(CN)N2C(=O)c3cccc(N4CCN([C@@H](C)c5ccccc5)CC4)c3C2=O)cc1OC (stereo not given in full),IC50 (Urotensin-2 receptor [5]; [17]): 300 nM
–,15,320,COc1ccc([C@@H](CCCNC(=O)c2cnoc2C)N2Cc3c(cccc3N3CCN([C@H](C)c4ccccc4)CC3)C2=O)cc1OC,IC50 (Urotensin-2 receptor [5]; [17]): 6 nM
